This is an account of results in paper PMC4485437 (Biochemistry, 2015).

Experiment [1] concerns the target T1, EcMTAN (Escherichia coli, UniProt P0AF12). Nature of the experiment: Luminescence-based steady-state kinetic assay. It counts as biochemical. Conditions: substrate MTA. The essentials:
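His6-tagged enzyme was expressed in E. coli BL21(DE3) (1 mM IPTG, 37°C, 10 h) and purified on Ni-NTA. Product adenine was converted to ATP by excess yeast APRTase (20 microunits/well) and C. symbiosum PPDK (320 microunits/well), then read by luciferase luminescence at 570 nm. Enzyme 5–25 pM; reactions started with 0.02–1 μM MTA.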

For experiment [2], the target named is T2, VcMTANA113P (Vibrio cholerae serotype O1, UniProt Q9KPI8, A113P). Put plainly: Luminescence-based steady-state kinetic assay. Conditions: substrate MTA. The class given is biochemical.
Experiment [3] concerns the target T3, VcMTANV153I (Vibrio cholerae serotype O1, UniProt Q9KPI8, V153I). Put plainly: Luminescence-based steady-state kinetic assay. The class given is biochemical. Conditions: substrate MTA.
Experiment [4] addresses T4, VcMTAN (WT) (Vibrio cholerae serotype O1, UniProt Q9KPI8). Nature of the experiment: Luminescence-based steady-state kinetic assay. The class given is biochemical. The note with it: substrate MTA.
In experiment [5] the target is T5, VcMTANA113P/V153I (VcMTANDOUBLE) (Vibrio cholerae serotype O1, UniProt Q9KPI8, A113P/V153I). Put plainly: Luminescence-based steady-state kinetic assay. It counts as biochemical. The note with it: substrate MTA.
Experiment [6] addresses T6, VcMTANA113P/V153I/R158G (Vc[…]) (Vibrio cholerae serotype O1, UniProt Q9KPI8, A113P/R158G/V153I). Nature of the experiment: Luminescence-based steady-state kinetic assay. The note with it: substrate MTA. It counts as biochemical.
Experiment [7] relates to E. coli DHFR (EcDHFR) Asp27Glu. The note with it: Asp27Glu vs native EcDHFR; cited from earlier work.
Experiment [8] deals with T2, VcMTANA113P. Nature of the experiment: Isothermal titration calorimetry. The class given is binding. Conditions: for ΔH / ΔG / TΔS: 25°C; for ΔG: calculated from Ki*; for TΔS: from Gibbs free energy equation.
Experiment [9] has as its target T1, EcMTAN. Put plainly: Isothermal titration calorimetry. The class given is binding. Conditions: 25°C; for ΔG: calculated from Ki*; for TΔS: from Gibbs free energy equation. The method, boiled down: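 Copurified adenine stripped by dialysis against phosphate buffer with activated charcoal. 60–120 μM dimer in cell, dialysate as reference. Test compound in dialysate; solutions filtered and degassed. Titrated at 25°C. Isotherms fit to two independent sites; ΔH from integrated heat. ΔG = RT ln Ki*, using first-site […] from low-substrate luciferase-coupled assay. −TΔS from ΔG = ΔH − TΔS.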

Experiment [10] addresses T4, VcMTAN (WT). Put plainly: Titration of [14C]MTDIA to MTAN. It counts as binding. The note with it: MTAN dimer 27−85 μM.
In experiment [11] the target is T5, VcMTANA113P/V153I (VcMTANDOUBLE). Put plainly: Isothermal titration calorimetry. It counts as binding.
Experiment [12] has the same target. Put plainly: Titration of [14C]MTDIA to MTAN. It counts as binding. The note with it: MTAN dimer 27−33 μM.
The target in experiment [13] is T3, VcMTANV153I. Put plainly: Titration of [14C]MTDIA to MTAN. The class given is binding. Conditions: MTAN dimer 27−33 μM.
The target in experiment [14] is T3, VcMTANV153I. Nature of the experiment: Isothermal titration calorimetry. It counts as binding.
The target of experiment [15] is T4, VcMTAN (WT). Put plainly: Isothermal titration calorimetry. It counts as binding. The note with it: 25°C; for ΔG: calculated from Ki*; for TΔS: from Gibbs free energy equation. The method, boiled down:
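Enzyme expressed in E. coli BL21(DE3) and Ni-NTA purified, then stripped of bound adenine by dialysis against phosphate buffer with activated charcoal. Sample cell held 60–120 μM dimer; test compound in dialysate was injected, degassed solutions, 25°C. Fit to a two-independent-site model gave ΔH per catalytic site. ΔG = RT ln Ki*, with Ki* from 0.8 mM MTA plus xanthine oxidase at 305 nm. −TΔS came from the Gibbs equation.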

The target in experiment [16] is T6, VcMTANA113P/V153I/R158G (Vc[…]). Nature of the experiment: Isothermal titration calorimetry. The note with it: single site, 25°C. The class given is binding.
For experiment [17], the target named is T2, VcMTANA113P. Nature of the experiment: Titration of [14C]MTDIA to MTAN. The class given is binding. The note with it: MTAN dimer 27−33 μM.
The mark [18] stands for this setting: single site, 25°C, from Gibbs free energy equation.

For the compound 5′-methylthioadenosine [MTA], the kcat at EcMTAN [1] is 0.32 ± 0.01 s⁻¹; at VcMTANA113P [2], 0.17 ± 0.01 s⁻¹; on VcMTANV153I [3], “(7.9 ± 4) × 10^−3 s^−1”; at VcMTAN (WT) [4], 0.18 ± 0.01 s⁻¹; in experiment [5], “(7.4 ± 3) × 10^−2 s^−1”; in [6], 0.11 ± 0.01 s⁻¹. The Km came out at 0.139 ± 0.018 µM at EcMTAN [1] (first-catalytic site filling); 0.262 ± 0.029 µM on VcMTANA113P [2] (first-catalytic site filling); 0.43 ± 0.047 µM at VcMTANV153I [3] (first-catalytic site filling); 0.061 ± 0.006 µM at VcMTAN (WT) [4] (first-catalytic site filling); 0.202 ± 0.023 µM in experiment [5] (first-catalytic site filling); 0.536 ± 0.122 µM in [6] (first-catalytic site filling).
As to `Nc1nc(=O)c2c([nH]1)NCC(CNc1ccc(C(=O)N[C@@H](CCC(=O)O)C(=O)O)cc1)=N2` [DHF, 7,8-dihydrofolate], the “KM(DHF) increase” value in [7] is 20 fold.
Turning to `CSC[C@H]1CN(Cc2c[nH]c3c(N)ncnc23)C[C@@H]1O` [MTDIA, 4′-deaza-1′-aza-2′-deoxy-1′-(9-[^14C]methylene)-Immucillin-A], the “enthalpy of MTDIA binding less favorable than parent VcMTAN” value on VcMTANA113P [8] (VcMTANA113P vs VcMTAN) was 3 kcal/mol. The ΔH was -2.9 ± 0.1 kcal/mol on VcMTANA113P [8] (first site); -1.8 ± 0.2 kcal/mol at VcMTANA113P [8] (second site); -18.9 ± 0.2 kcal/mol at EcMTAN [9] (first site); -16.8 ± 0.2 kcal/mol on EcMTAN [9] (second site); -3.9 ± 0.1 kcal/mol in experiment [11] (single site, 25°C); -4.9 ± 0.1 kcal/mol on VcMTANV153I [14] (single site, 25°C). The ΔH is -6.0 ± 0.2 kcal/mol on VcMTAN (WT) [15] (first site), -2.6 ± 0.3 kcal/mol on VcMTAN (WT) [15] (second site) and -4.8 ± 0.2 kcal/mol in experiment [16]. The ΔG is -13.9 ± 0.1 kcal/mol at VcMTANA113P [8] (first site); -13.5 ± 0.8 kcal/mol at VcMTANA113P [8] (second site); -17.4 ± 0.9 kcal/mol on EcMTAN [9] (first site); -10.2 ± 0.1 kcal/mol on EcMTAN [9] (second site); -15.7 ± 0.1 kcal/mol in experiment [11] (single site, 25°C, calculated from Ki*); -15.8 ± 0.1 kcal/mol on VcMTAN (WT) [15] (first site). The ΔG is -14.3 ± 0.2 kcal/mol at VcMTAN (WT) [15] (second site) and -13.3 ± 0.1 kcal/mol in experiment [16] (calculated from Ki*). Also, the TΔS on VcMTANA113P [8] (first site) was -11.0 ± 0.1 kcal/mol; at VcMTANA113P [8] (second site) it was -11.7 ± 0.8 kcal/mol; at EcMTAN [9] (first site), 1.5 ± 0.9 kcal/mol; on EcMTAN [9] (second site) it was 6.6 ± 0.2 kcal/mol; in [11] (setting [18]), -11.8 ± 0.1 kcal/mol; at VcMTANV153I [14] (setting [18]), -5.7 ± 0.2 kcal/mol. Besides, the TΔS on VcMTAN (WT) [15] (first site) is -9.8 ± 0.2 kcal/mol; at VcMTAN (WT) [15] (second site) it was -11.7 ± 0.4 kcal/mol; in experiment [16] (from Gibbs free energy equation), -8.5 ± 0.2 kcal/mol. Further, the “binding of MTDIA* on titration to one or two catalytic sites per dimer” value is “complete binding at the first site and near-stoichiometric binding at the second site” on VcMTAN (WT) [10]; “left more MTDIA* unbound as both the first and second sites were titrated” in [12]; “left more MTDIA* unbound as both the first and second sites were titrated” at VcMTANV153I [13]; “complete binding at the first site and near-stoichiometric binding at the second site” on VcMTANA113P [17]. Further, the “enthalpy of MTDIA binding more favorable than that of VcMTANA113P” value in experiment [11] (VcMTANDOUBLE vs VcMTANA113P) is -1.0 kcal/mol; on VcMTANV153I [14] (VcMTANV153I vs VcMTANA113P), -2.0 kcal/mol.
For `CN(Cc1cnc2nc(N)nc(N)c2n1)c1ccc(C(=O)N[C@@H](CCC(=O)O)C(=O)O)cc1` [methotrexate], the methotrexate affinity decrease in experiment [7] is recorded as 176 fold.
